# High-throughput results deposited in PubChem by several laboratories.
# VLA-4 inh – inhibition in a human VLA-4 binding assay. P13612. VLA-4 expressing cells, ligand binding flow cytometry. inhibition, % (about 7 µM as worked out from the volumes in the protocol). actives 0.2% (n = 330,000). AID 2557; in the data active means inhibition above about 50%
# DAGLB inh – diacylglycerol lipase beta (human) inhibition; HEK293T DAGLB membrane lysate, EnzChek fluorogenic substrate; inhibition, % at 5.17 µM; actives 0.059% (n = 340,000); AID 504411; in the data active means inhibition above about 34%;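 further: 0% = enzyme with vehicle and 100% = wells lacking enzyme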
# FGF22 binding – FGF22 (human) thermal shift binding | Q9HCT0 | recombinant FGF22 thermal shift, SYPRO orange fluorescence; percent of sucrose octasulfate shift, DMSO zero | activity (Tm shift, normalised), % at 9.99 µM | actives 1.5% (n = 340,000);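 active means mean Tm shift, scaled 0 neutral to 100 positive control, at about 1.3% or above, every replicate too, limit read from the data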
# Target sequence (Q9HCT0 whole entry, looked up): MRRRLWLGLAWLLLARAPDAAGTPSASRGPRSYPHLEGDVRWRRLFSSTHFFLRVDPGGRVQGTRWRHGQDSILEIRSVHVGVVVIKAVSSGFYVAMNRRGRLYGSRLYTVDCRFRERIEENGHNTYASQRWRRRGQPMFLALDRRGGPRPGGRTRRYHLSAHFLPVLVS
# ABCB6 inh MLPCN – blocks the human ABCB6 transporter; Q9NP58; K562-ABCB6 porphyrin accumulation, flow cytometry, 1 h; stronger effect = lower value; fluorescence ratio to DMSO, % at 10 µM; actives 0.19% (n = 360,000);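 active means fluorescence ratio to DMSO below 75%, the collection mean minus 3 SD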;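 further: signal is porphyrin accumulated inside mitochondria; 100% equals median channel fluorescence of DMSO control wells; lower ratio means ABCB6 inhibition with less porphyrin fluorescence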
# MT1-MMP act inh – blocks activation of human MT1-MMP; P50281; HT1080 RFP-PRO-GFP cells, GFP/RFP ratio fluorescence, overnight; percent of plate control window, DMSO zero; GFP/RFP ratio change, % at 20 µM; actives 0.061% (n = 360,000);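 active means GFP/RFP ratio change of at least 30% with cell ATP level not reduced by more than half and red fluorescence within 50% of control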
#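 system = RFP-PRO-GFP reporter HT1080 cells | dosing = 20 µM single dose, 1% DMSO | timing = overnight cell settling, then overnight compound exposure, 37 °C, 5% CO2 | read-out basis = GFP/RFP fluorescence ratio | controls = DMSO and RFP-L50D-GFP cell wells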
# Granule exo inh – lytic granule exocytosis inhibition; TALL-104 LAMP-1 surface exposure, flow cytometry; cells stimulated with thapsigargin and PMA; inhibition, % at 10 µM; actives 0.66% (n = 360,000);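 active means inhibition above about 55%, limit read from the data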
# The depositor's hits bear a star; / = no result shown. Shown are actives, neighbours in structure and some others; about 2% of the full set was active somewhere.
SMILES,VLA-4 inh,DAGLB inh,FGF22 binding,ABCB6 inh MLPCN,MT1-MMP act inh,Granule exo inh
CCCN1C[C@@H](C)[C@@H](OC)CN(C)C(=O)c2ccc(NC(=O)Nc3c(C)noc3C)cc2OC[C@@H]1C,/,/,0.0,/,/,/
C[C@@H]1CN([C@H](C)CO)C(=O)Cc2cc(NS(=O)(=O)c3ccc(Cl)cc3)ccc2O[C@H]1CN(C)Cc1ccc2c(c1)OCO2,/,/,-0.3,/,/,/
COc1ccc(C(=O)NNC(=S)NC(=O)/C=C/c2cccs2)cc1,6.0,-0.4,43.0*,96.0,-9.7,-2.3
CC[C@H](C)[C@H](NC(N)=O)C(=O)NCCc1ccc(Cl)cc1,2.1,-0.3,43.7*,99.0,-0.1,-3.1
Cn1c(=S)[nH]c(=O)c2ncc(=O)[nH]c21,-0.8,-0.4,43.5*,111.0,-1.6,-1.0
O=C1S/C(=C/c2ccc(N3CCOCC3)o2)C(=O)N1Cc1ccc(F)cc1,-124.1,-4.9,/,154.0,-248.3,77.9*
COc1ccc2c3c([nH]c2c1)[C@@H](CO)N(C(=O)Nc1ccc(F)cc1)CC31CN(C(=O)Cc2ccncc2)C1,/,/,0.1,/,/,/
Cc1ccc(CNC(=O)COC(=O)CCCOc2ccc(Cl)cc2Cl)cc1,9.1,-9.5,0.2,94.0,-7.0,-0.1
Cc1ccc(S(=O)(=O)N2CCN(C(=O)c3ccccn3)CC2)cc1,5.7,1.9,43.1*,103.0,-0.7,2.2
Brc1cccc(C=Nc2cccc3ncccc23)c1,3.6,1.0,-0.2,105.0,0.7,15.7
Cc1ccc2nc(CSc3nnc4ccccn34)cc(=O)n2c1,14.6,0.2,43.3*,102.0,-1.7,-1.3
O=C(c1ccccn1)N1CCN(S(=O)(=O)c2ccccc2)CC1,-0.5,0.0,43.2*,106.0,2.3,8.4
Cc1ccc(OCC(=O)Nc2ccccc2F)cc1,1.4,-21.0,0.0,94.0,1.8,-4.7
CC(C)Cc1nc2ccccc2n1CCc1ccccc1,-3.3,-3.2,43.4*,96.0,-2.3,-2.9
CCN(CC)C(=O)Cc1cn(C)c2ccccc12,-3.2,-2.3,43.2*,109.0,3.1,-14.8
CCOc1ccc(NC(=O)CN(C)C(=O)c2cc([N+](=O)[O-])ccc2Sc2ccccc2)cc1OCC,/,1.9,18.6*,103.0,2.9,-0.4
C[C@H](CO)N1C[C@H](C)[C@H](CN(C)S(=O)(=O)c2ccc(Cl)cc2)Oc2c(NC(=O)Nc3ccc(F)cc3)cccc2C1=O,/,/,-0.2,/,/,/
Cc1cc(Nc2cccc([N+](=O)[O-])c2)c2ccccc2n1,-2.2,1.5,0.0,110.0,8.9,5.7
CC(OC(=O)C1=Cc2ccccc2OC1)C(=O)NCC1CCCO1 (centres undefined),/,9.0,1.9*,102.0,3.0,-2.0
CC1(C)Cc2c(c(-c3ccco3)nc3sc4c(NCCO)ncnc4c23)CO1,0.0,-0.2,43.4*,88.0,-0.9,-1.1
C[C@H]1CN([C@@H](C)CO)C(=O)c2cc(NC(=O)CCC(F)(F)F)ccc2O[C@H]1CN(C)S(=O)(=O)c1cn(C)cn1,/,/,-0.2,/,/,/
CN(C)C(=O)c1cc(C(=O)c2ccc(Cl)cc2Cl)c[nH]1,3.9,-0.7,-0.1,96.0,-1.8,-7.1
C[C@H](CO)N1C[C@H](C)[C@@H](CN(C)CC2CC2)Oc2c(NC(=O)C3CCCCC3)cccc2C1=O,/,/,-0.1,/,/,/
CCOC(=O)CSc1nc2nc(Cl)c(Cl)nc2[nH]1,/,-1.7,0.6,97.0,-2.2,-0.6
Cc1ccc2nc3c(c(C(=O)OCC(=O)NC4CCS(=O)(=O)C4)c2c1)CCCC3 (centres undefined),8.7,1.6,43.0*,95.0,-0.8,-0.1
SMILES,VLA-4 inh,DAGLB inh,FGF22 binding,ABCB6 inh MLPCN,MT1-MMP act inh,Granule exo inh
CC1OC2CC(=O)OC2C2=C1C(=O)c1c(O)cccc1C2=O (centres undefined),/,/,-0.6,118.0,-178.3,85.7*
Cn1nnc2cc(NC(=O)Nc3ccccc3F)ccc21,/,-0.5,-0.1,99.0,4.0,14.4
Cc1ccc(N2CC(O)(c3cccs3)[N+]3=C2CCCC3)cc1 (centres undefined),1.4,-0.3,0.1,94.0,-4.9,-1.7
CS(=O)(=O)N(Cc1ccc(Cl)cc1)c1ccc(C(=O)NCC2CCCO2)cc1 (centres undefined),8.0,-3.4,0.1,102.0,-4.9,-1.4
CN(C)CCN(Cc1ccco1)c1ccccn1,/,2.9,43.0*,95.0,2.7,-2.5
COc1cccc(NC(=O)N(C)C[C@@H]2Oc3cc(C#Cc4ccccc4)ccc3S(=O)(=O)N([C@@H](C)CO)C[C@H]2C)c1,/,/,0.1,/,/,/
CC1CCCC(NC(=O)COC(=O)c2cc3ccccc3oc2=O)C1C (centres undefined),-17.9,-0.7,-0.2,97.0,5.9,-7.2
Cc1ccc(N(Cc2ccc(C(=O)NCC3CCCO3)cc2)S(C)(=O)=O)cc1C (centres undefined),10.9,-0.9,43.4*,98.0,-0.4,0.2
CS(=O)(=O)N(CC(=O)NCCSc1ccccn1)c1ccc(F)cc1,-2.1,0.9,43.1*,95.0,0.6,-1.0
Cc1sc(NC(=O)c2ccco2)c(C(Nc2ccccn2)c2ccccc2)c1C (centres undefined),34.8,-0.4,/,97.0,-3.1,-2.4
O=C(N[C@@H]1CC[C@H](CCn2cc(-c3ccccc3)nn2)O[C@H]1CO)c1ccccc1F,/,/,0.0,/,/,/
COc1ccc(/C=C(\NC(=O)c2ccc(C)cc2)C(=O)NCCN2CCOCC2)cc1,8.8,-0.8,1.4*,97.0,-3.4,12.7
O=C(O)CN1CCc2ccccc2C1,1.1,-1.1,43.1*,95.0,0.5,-0.8
C[C@@H]1CN([C@@H](C)CO)C(=O)Cc2cc(NC(=O)Cc3ccccc3)ccc2O[C@H]1CN(C)Cc1ccncc1,/,/,-0.1,/,/,/
CC1=NN(C(=S)Nc2ccccc2)C(c2ccccc2)C1 (centres undefined),5.0,-1.4,/,99.0,3.8,0.1
CCCNC(=O)N1CC2(CCN(S(C)(=O)=O)CC2)c2c(n(C)c3cc(OC)ccc23)[C@H]1CO,/,/,-0.1,/,/,/
COCc1[nH][nH]c(=O)c1/C=N/N1CCOCC1,-2.2,-0.1,43.8*,101.0,-2.1,-3.2
C[C@@H]1CN([C@H](C)CO)C(=O)c2cc(C3=CCCCC3)cnc2O[C@H]1CN(C)C(=O)c1ccncc1,/,/,0.0,/,/,/
CCC(CC)c1nnc(NC(=O)C2=NNC(=O)CC2)s1,-2.2,0.3,43.1*,99.0,1.6,-3.2
COc1ccccc1NNC(=O)C(O)(c1ccccc1)c1ccccc1,22.4,1.0,0.5,99.0,5.8,104.1*
Cc1ccc(S(=O)(=O)N(C)C[C@H]2Oc3c(NC(=O)Nc4ccc(F)cc4)cccc3C(=O)N([C@@H](C)CO)C[C@H]2C)cc1,/,/,0.1,/,/,/
